Source: ChEMBL document CHEMBL3822384, “2-(3-Methoxyphenyl)quinazoline Derivatives: A New Class of Direct Constitutive Androstane Receptor (CAR) Agonists” (J Med Chem, 2016)
Active and inactive are the calls of the source. No cut-off for these calls is given here.

What was measured:
[1] = target: T1, Glucocorticoid receptor (Homo sapiens) (UniProt P04150); assay: Agonist activity at glucocorticoid receptor (unknown origin)
T1 sequence (whole entry): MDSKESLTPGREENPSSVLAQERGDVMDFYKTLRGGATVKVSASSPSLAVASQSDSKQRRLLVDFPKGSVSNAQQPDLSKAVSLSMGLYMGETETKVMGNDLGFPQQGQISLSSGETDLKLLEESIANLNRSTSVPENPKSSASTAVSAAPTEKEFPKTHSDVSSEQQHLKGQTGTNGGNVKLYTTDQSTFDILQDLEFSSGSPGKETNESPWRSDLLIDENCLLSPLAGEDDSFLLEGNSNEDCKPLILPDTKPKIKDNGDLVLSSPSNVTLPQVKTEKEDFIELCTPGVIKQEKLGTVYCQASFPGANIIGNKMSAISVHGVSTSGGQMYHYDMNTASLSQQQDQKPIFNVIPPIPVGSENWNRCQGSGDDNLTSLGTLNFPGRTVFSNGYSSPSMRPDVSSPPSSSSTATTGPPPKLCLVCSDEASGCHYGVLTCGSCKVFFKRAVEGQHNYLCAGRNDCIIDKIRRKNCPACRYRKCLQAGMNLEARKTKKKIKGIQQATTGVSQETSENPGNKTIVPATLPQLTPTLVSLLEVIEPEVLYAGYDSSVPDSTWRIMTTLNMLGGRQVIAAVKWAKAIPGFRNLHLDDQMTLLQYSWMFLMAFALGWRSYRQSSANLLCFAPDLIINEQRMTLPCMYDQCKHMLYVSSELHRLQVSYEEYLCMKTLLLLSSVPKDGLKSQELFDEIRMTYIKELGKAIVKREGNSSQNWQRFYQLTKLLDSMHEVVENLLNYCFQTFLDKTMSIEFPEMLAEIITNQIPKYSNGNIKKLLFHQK

[2] = target: T2, Vitamin D3 receptor (Homo sapiens) (UniProt P11473); assay: Agonist activity at VDR in human primary hepatocytes assessed as upregulation of MDR/ABCB1 mRNA expression at 10 uM after 24 hrs by qRT-PCR method; assay type: cell-based; conditions: Hepatocyte
T2 sequence (whole entry): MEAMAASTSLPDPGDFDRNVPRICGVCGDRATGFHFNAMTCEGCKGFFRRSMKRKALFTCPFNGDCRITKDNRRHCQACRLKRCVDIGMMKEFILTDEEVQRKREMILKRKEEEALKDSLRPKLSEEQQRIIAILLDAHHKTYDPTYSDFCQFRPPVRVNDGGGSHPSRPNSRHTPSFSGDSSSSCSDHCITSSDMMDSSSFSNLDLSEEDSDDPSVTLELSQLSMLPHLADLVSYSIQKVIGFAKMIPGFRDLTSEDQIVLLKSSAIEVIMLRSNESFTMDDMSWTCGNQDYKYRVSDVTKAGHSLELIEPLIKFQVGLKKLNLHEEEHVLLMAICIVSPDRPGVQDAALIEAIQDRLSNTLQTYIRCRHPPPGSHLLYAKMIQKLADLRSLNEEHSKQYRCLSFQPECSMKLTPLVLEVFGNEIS

[3] = target: T3, Nuclear receptor subfamily 1 group I member 3 (Homo sapiens, UniProt Q14994); assay: Agonist activity at CAR expressed in human HepG2 cells after 24 hrs by CYP3A4-luciferase reporter gene assay; assay type: cell-based; conditions: hepg2, 24 h
T3 sequence (Q14994 whole entry): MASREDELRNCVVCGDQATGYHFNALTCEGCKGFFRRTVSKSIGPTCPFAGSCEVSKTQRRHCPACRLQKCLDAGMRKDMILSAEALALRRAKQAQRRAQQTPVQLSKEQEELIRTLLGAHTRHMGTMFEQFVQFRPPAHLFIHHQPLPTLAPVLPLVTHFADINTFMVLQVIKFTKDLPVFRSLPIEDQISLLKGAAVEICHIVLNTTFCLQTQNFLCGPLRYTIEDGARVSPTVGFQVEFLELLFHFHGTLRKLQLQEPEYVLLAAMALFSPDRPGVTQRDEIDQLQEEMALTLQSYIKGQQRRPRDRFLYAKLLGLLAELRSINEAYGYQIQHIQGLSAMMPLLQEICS
Procedure, shortened: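 HepG2 cells co-transfected with CYP3A4-luc, wild-type CAR vector and pRL-TK; 24 h stabilization, then compound or DMSO (0.1%, v/v) for 24 h, with parallel androstenol (5 µM) treatment to suppress basal activity. Dual firefly/Renilla luciferase read; fold induction over vehicle (set to 1), means of three independent experiments.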

Cytochrome P450 2D6 = Cytochrome P450 2D6 (Homo sapiens, UniProt P10635); assay: Inhibition of recombinant human CYP2D6 by P450-Glo luminescence assay; assay type: ADME
Cytochrome P450 2D6, sequence (P10635 whole entry): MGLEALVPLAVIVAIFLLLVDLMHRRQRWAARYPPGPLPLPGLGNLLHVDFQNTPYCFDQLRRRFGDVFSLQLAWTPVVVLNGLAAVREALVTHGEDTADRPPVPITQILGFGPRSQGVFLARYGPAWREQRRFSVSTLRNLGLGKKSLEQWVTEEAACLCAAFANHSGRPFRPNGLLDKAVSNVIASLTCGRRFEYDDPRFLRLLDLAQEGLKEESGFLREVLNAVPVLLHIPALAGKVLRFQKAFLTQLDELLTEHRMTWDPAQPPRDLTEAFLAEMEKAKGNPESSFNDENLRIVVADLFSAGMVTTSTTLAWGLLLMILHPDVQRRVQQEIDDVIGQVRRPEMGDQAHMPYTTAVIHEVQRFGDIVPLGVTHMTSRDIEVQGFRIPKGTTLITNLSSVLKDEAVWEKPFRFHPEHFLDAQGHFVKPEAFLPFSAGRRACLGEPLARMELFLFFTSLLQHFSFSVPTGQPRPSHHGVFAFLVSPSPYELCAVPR

[4] = target: T4, Aryl hydrocarbon receptor (Homo sapiens, UniProt P35869); assay: (§1) Agonist activity at AHR expressed in human HepG2 cells after 24 hrs by pXRE-luciferase reporter gene assay; assay type: cell-based
T4 sequence (P35869 whole entry): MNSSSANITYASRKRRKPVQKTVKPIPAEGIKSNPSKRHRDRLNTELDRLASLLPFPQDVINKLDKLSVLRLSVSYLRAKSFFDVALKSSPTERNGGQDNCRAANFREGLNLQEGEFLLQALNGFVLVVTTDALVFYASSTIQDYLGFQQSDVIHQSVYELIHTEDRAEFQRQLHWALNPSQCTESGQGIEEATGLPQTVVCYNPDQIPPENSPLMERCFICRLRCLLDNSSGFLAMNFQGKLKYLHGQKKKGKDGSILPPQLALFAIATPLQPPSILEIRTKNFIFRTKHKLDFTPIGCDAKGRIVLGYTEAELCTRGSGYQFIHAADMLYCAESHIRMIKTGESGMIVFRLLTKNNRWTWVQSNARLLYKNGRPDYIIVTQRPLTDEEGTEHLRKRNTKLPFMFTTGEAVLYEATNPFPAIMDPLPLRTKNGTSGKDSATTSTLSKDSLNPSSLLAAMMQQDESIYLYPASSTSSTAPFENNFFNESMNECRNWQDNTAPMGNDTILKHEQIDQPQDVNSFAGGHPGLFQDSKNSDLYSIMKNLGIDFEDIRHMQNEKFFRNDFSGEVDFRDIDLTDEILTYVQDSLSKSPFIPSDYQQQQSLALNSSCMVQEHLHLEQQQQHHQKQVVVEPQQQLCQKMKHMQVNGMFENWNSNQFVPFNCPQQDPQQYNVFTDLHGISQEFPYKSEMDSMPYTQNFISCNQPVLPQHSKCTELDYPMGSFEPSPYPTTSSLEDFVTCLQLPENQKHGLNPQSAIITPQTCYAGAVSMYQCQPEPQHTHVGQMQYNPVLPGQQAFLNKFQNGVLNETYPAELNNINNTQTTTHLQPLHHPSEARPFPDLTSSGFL

AHR = target: T5, AHR (Homo sapiens, UniProt P35869); assay: as §1; assay type: cell-based; conditions: human, HepG2 cells expressing AHR; read-out: Imax
T5 sequence (P35869 whole entry): T4 sequence (P35869 whole entry)

[5] = target: T2, Vitamin D3 receptor (Homo sapiens); assay: Agonist activity at VDR in human primary hepatocytes assessed as upregulation of CYP3A5 mRNA expression at 10 uM after 24 hrs by qRT-PCR method; assay type: cell-based; conditions: Hepatocyte

Row | Structure (SMILES) | Activity [1] | Activity [2] | Activity [3] | IC50 (Cytochrome P450 2D6) | EC50 [4] | Emax at 24 h (AHR) | Activity [5] | IC50 (Cytochrome P450 2D6; read-out: IC50)
1 | COc1cccc(-c2nc(OC)c3ccccc3n2)c1 | inactive | Active | Dose-dependent effect | Not Active | 7.3 µM | 290% | Active | –
2 | COc1cccc(-c2nc3ccccc3c(=S)[nH]2)c1 | inactive | Active | Dose-dependent effect | Not Active | 0.63 µM | 266% | Active | –
3 | COc1cccc(-c2nc(SC)c3ccccc3n2)c1 | inactive | Active | Dose-dependent effect | – | 2.3 µM | 219% | Active | 17.3 µM
